pIC50: −log10 of the molar value. The source made the active and inactive calls. The calls are words filed in the database; no cut-off is given here.
Experiments:
[1] = tested on: A-375; assay: Induction of apoptosis in human A-375 cells assessed as viable cells at 2 uM incubated for 48 hrs by annexin V-FITC and PI staining based flow cytometry (reference value: 96.3 %); type: functional; settings: read-out: Activity
[2] = Intraperitoneal bioavailability in ICR mouse at 20 mg/kg measured upto 24 hrs by LC-MS/MS analysis; settings: in vivo, ip
[3] = tested on: HCT-116; assay: Cytotoxicity against human HCT-116 cells assessed as effect on cell morphology at 0.5 to 8 micromol incubated for 48 hrs by microscopic analysis; type: functional, cell-based; settings: dose 0.5-8 µmol
In short: (§1)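 Five cancer cell lines treated with compound or DMSO (0.1 %) for 48 h. Morphology inspected by light microscopy at 10× objective.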

[4] = tested on: A-375; assay: Induction of apoptosis in human A-375 cells assessed as early apoptotic cells at 0.5 uM incubated for 48 hrs by annexin V-FITC and PI staining based flow cytometry (reference value: 1.34 %); type: functional
[5] = target: Histone deacetylase 1 (Homo sapiens, UniProt Q13547); assay: Inhibition of recombinant human HDAC1 using SIRT1 as substrate incubated for 10 mins followed by substrate addition and measured after 30 mins by fluorescence based assay
Chain of Histone deacetylase 1 (Q13547 whole entry): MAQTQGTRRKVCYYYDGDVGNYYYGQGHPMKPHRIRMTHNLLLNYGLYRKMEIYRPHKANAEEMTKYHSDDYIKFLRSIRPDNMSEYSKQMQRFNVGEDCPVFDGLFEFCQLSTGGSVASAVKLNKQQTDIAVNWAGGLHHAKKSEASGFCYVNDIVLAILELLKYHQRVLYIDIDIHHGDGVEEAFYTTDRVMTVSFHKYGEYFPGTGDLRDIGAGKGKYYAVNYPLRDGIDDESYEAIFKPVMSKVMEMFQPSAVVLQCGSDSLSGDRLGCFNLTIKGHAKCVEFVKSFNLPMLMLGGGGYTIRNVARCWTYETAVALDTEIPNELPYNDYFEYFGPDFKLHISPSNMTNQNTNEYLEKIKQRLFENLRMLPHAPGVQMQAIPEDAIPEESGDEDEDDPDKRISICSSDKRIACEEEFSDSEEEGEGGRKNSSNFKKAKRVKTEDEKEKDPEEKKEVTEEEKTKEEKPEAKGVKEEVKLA
In short: (§2)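 IC50 values reported as means of at least two separate determinations, expressed as mean ±SD.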

[6] = tested on: NCI-H460; assay: Antiproliferative activity against human H460 cells assessed as reduction in cell growth at 2 uM incubated for 72 hrs by CCK-8 assay relative to control; type: functional
[7] = target: T1, Histone deacetylase 2 (Homo sapiens, UniProt Q92769); assay: Inhibition of recombinant human HDAC2 using FLUOR-DE-LYS-Green as substrate incubated for 10 mins followed by substrate addition and measured after 30 mins by fluorescence based assay; in short: as §2
T1 sequence (Q92769 whole entry): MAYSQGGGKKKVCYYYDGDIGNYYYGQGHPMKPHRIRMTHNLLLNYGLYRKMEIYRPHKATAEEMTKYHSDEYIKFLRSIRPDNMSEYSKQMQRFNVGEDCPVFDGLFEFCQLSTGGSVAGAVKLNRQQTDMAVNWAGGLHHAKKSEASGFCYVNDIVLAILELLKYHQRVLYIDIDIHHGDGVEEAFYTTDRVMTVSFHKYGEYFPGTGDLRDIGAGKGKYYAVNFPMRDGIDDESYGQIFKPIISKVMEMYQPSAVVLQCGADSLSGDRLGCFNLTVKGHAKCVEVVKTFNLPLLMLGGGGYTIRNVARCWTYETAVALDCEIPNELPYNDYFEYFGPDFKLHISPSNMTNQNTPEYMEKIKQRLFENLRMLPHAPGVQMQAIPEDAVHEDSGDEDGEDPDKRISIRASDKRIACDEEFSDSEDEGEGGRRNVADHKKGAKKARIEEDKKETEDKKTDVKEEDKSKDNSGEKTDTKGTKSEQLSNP

[8] = target: T1, Histone deacetylase 2; assay: Potency index, ratio of IC50 of CS055 to IC50 of compound for inhibition of recombinant human HDAC2 using FLUOR-DE-LYS-Green as substrate incubated for 10 mins followed by substrate addition and measured after 30 mins by fluorescence based assay
[9] = tested on: NCI-H460; assay: Induction of apoptosis in human H460 cells assessed as apoptosis rate at 2 uM incubated for 48 hrs by annexin V-FITC and PI staining based flow cytometry relative to control; type: functional
[10] = tested on: HCT-116; assay: Induction of apoptosis in human HCT-116 cells assessed as late apoptotic cells at 0.5 uM incubated for 48 hrs by annexin V-FITC and PI staining based flow cytometry (reference value: 1.88 %); type: functional
[11] = tested on: HCT-116; assay: Induction of apoptosis in human HCT-116 cells assessed as apoptosis rate at 2 uM incubated for 48 hrs by annexin V-FITC and PI staining based flow cytometry relative to control; type: functional
[12] = tested on: NCI-H460; assay: Induction of apoptosis in human NCI-H460 cells assessed as necrotic cells incubated for 48 hrs by annexin V-FITC and PI staining based flow cytometry; type: functional, cell-based; settings: dose 0.5-2 µM
[13] = tested on: HeLa; assay: Induction of apoptosis in human HeLa cells assessed as apoptosis rate at 2 uM incubated for 48 hrs by annexin V-FITC and PI staining based flow cytometry relative to control; type: functional
[14] = tested on: HeLa; assay: Induction of apoptosis in human HeLa cells assessed as viable cells at 2 uM incubated for 48 hrs by annexin V-FITC and PI staining based flow cytometry (reference value: 98.5 %); type: functional; settings: read-out: Activity
[15] = tested on: HeLa; assay: Induction of apoptosis in human HeLa cells assessed as viable cells at 0.5 uM incubated for 48 hrs by annexin V-FITC and PI staining based flow cytometry (reference value: 98.5 %); type: functional; settings: read-out: Activity
[16] = tested on: NCI-H460; assay: Induction of apoptosis in human NCI-H460 cells assessed as necrotic cells at 2 uM incubated for 48 hrs by annexin V-FITC and PI staining based flow cytometry (reference value: 0.632 %); type: functional
[17] = MRT (0 to t) in ICR mouse at 20 mg/kg, ip measured upto 24 hrs by LC-MS/MS analysis; settings: in vivo
[18] = tested on: HeLa; assay: Induction of apoptosis in human HeLa cells assessed as late apoptotic cells at 2 uM incubated for 48 hrs by annexin V-FITC and PI staining based flow cytometry (reference value: 0.870 %); type: functional
[19] = tested on: NCI-H460; assay: Induction of apoptosis in human NCI-H460 cells assessed as necrotic cells at 0.5 uM incubated for 48 hrs by annexin V-FITC and PI staining based flow cytometry (reference value: 0.632 %); type: functional
[20] = tested on: HeLa; assay: Induction of cell cycle arrest in human HeLa cells assessed as reduction in G0/G1 phase at 0.5 to 2 uM incubated for 24 hrs by PI staining based flow cytometry; type: functional; settings: dose 0.5-2 µM
In short: (§3)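 Treatment at 2, 1 and 0.5 μM for 24 h, alongside CS055 and roscovitine, against a DMSO (0.1 %) blank. Cells then stained with propidium iodide and analyzed by flow cytometry.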

[21] = tested on: NCI-H460; assay: Antimigratory activity against human NCI-H460 cells assessed as inhibition of migration at 0.5 uM incubated for 48 hrs by microscopic based wound healing test; type: functional, cell-based
In short: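 Scratch (wound-healing) migration assay in A375 and H460 cells seeded in 12-well plates. Cells exposed to compound, CS055, roscovitine or DMSO blank for 48 h. At least two independent experiments.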

[22] = tested on: HCT-116; assay: Antitumor activity against human HCT-116 cells xenografted in Balb/c mouse assessed as tumor growth inhibition at 50 mg/kg, ip administered for 21 days and measured on day 21 relative to control; type: functional; settings: HCT-116, ip, 504 h, time 21 day, read-out: GI
In short: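 HCT116 xenografts in BALB/c nude mice. Dosing started when tumours reached 100–300 mm³: intraperitoneal injection once daily for 21 days at 25, 50 or 100 mg/kg, versus blank. Body weight monitored. Tumour growth inhibition computed against blank.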

[23] = tested on: HeLa; assay: Induction of apoptosis in human HeLa cells assessed as necrotic cells at 0.5 uM incubated for 48 hrs by annexin V-FITC and PI staining based flow cytometry (reference value: 0.124 %); type: functional
[24] = tested on: HCT-116; assay: Induction of apoptosis in human HCT-116 cells assessed as viable cells at 1 uM incubated for 48 hrs by annexin V-FITC and PI staining based flow cytometry (reference value: 93.9 %); type: functional; settings: read-out: Activity
[25] = tested on: A-375; assay: Cytotoxicity against human A-375 cells assessed as effect on cell morphology at 0.5 to 8 micromol incubated for 48 hrs by microscopic analysis; type: functional, cell-based; settings: dose 0.5-8 µmol; in short: as §1
[26] = tested on: A-375; assay: Induction of apoptosis in human A-375 cells assessed as late apoptotic cells at 2 uM incubated for 48 hrs by annexin V-FITC and PI staining based flow cytometry (reference value: 2.24 %); type: functional
[27] = tested on: A-375; assay: Induction of cell cycle arrest in human A-375 cells assessed as reduction in G0/G1 phase at 0.5 to 2 uM incubated for 24 hrs by PI staining based flow cytometry; type: functional; settings: dose 0.5-2 µM; in short: as §3
[28] = tested on: HeLa; assay: Induction of apoptosis in human HeLa cells assessed as necrotic cells at 1 uM incubated for 48 hrs by annexin V-FITC and PI staining based flow cytometry (reference value: 0.124 %); type: functional
[29] = tested on: NCI-H460; assay: Induction of apoptosis in human NCI-H460 cells assessed as viable cells at 0.5 uM incubated for 48 hrs by annexin V-FITC and PI staining based flow cytometry (reference value: 90.4 %); type: functional; settings: read-out: Activity

- bioavailability [2]: 50.8%
- pIC50 [5]: 7.15
- pIC50 [7]: 7.64
- Ratio IC50 [8]: 2
- MRT last at 24 h [17]: 4.54 h
Compound: Cc1ccc(Nc2nc(Cl)nc3c2ncn3Cc2ccc(C(=O)Nc3ccccc3N)cc2)cc1
- viability at 2 µM [1]: 7.6%
- Activity [3]: Active
- Activity [4]: 10.6%
- inhibition at 2 µM [6]: 67.3%
- Activity [9]: 59.1%
- Activity [10]: 16.6%
- Activity [11]: 89.6%
- Activity [12]: Dose-dependent effect
- Activity [13]: 22.36%
- viability at 2 µM [14]: 77.4%
- viability at 0.5 µM [15]: 89.9%
- Activity [16]: 9.03%
- Activity [18]: 14.1%
- Activity [19]: 0.254%
- Activity [20]: Active
- inhibition [21]: Active
- inhibition in vivo at 50 mg/kg [22]: 40%
- Activity [23]: 0.31%
- viability at 1 µM [24]: 13.3%
- Activity [25]: Active
- Activity [26]: 84.8%
- Activity [27]: Active
- Activity [28]: 0.363%
- viability at 0.5 µM [29]: 88.7%
